Experimental data reported in PubChem BioAssay.
Results filed as inconclusive are left out.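 The calls were made as follows, unless noted: active = viability increase at or above a cutoff of the median across tested compounds plus 3 SD (cut at about 8.5% in these data, passing the limit was not always enough); inconclusive = some gains above the cutoff, reason not given; inactive = the rest.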

Legend:
[1] = OD615 S. cerevisiae growth inhibition, permissive medium, pilot counter-assay, permissive growth control for S. cerevisiae lifespan shortening project (AID 705;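 active = growth inhibition above 25% in both replicates, a cutoff set 3 SD above the mean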); details: OD615, 24 h, at 10 µM, hits give high values
Procedure, shortened: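 System – S. cerevisiae with engineered DeaD lifespan system · Buffer or medium – SC raffinose/galactose permissive medium · Schedule – cells pre-grown 4 h, then 24 h compound exposure, 30 °C humidified · Technique – culture turbidity as optical density at 615 nm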

[2] = Restrictive medium S. cerevisiae growth inhibition, OD615, pilot screen of yeast lifespan reduction project, restrictive growth control (AID 706;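 active = growth inhibition above a set limit, 3 SD over mean compound inhibition, in both replicates, cut at about 43% in these data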;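 also: modified DeaD lifespan yeast strain shifted to restrictive glucose medium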); details: OD615, 48 h, at 10 µM, hits give high values
Procedure, shortened: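 Material: engineered S. cerevisiae DeaD strain / Medium: glucose-based CSMM-D restrictive medium / Compound: single dose of 10 µM compound final, 0.25% DMSO / Timing: 4 h pre-incubation, 48 h exposure at 30 °C / Technique: OD615 absorbance reading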

[3] = viability gain of MRP-1-high H69AR cells under doxorubicin, pilot screen, MRP-1 activator project, CellTiter-Glo, duplicate (AID 807); details: H69AR viability with doxorubicin, CellTiter-Glo luminescence; at 10 µM; hits give high values;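 also: compound pretreatment 18-22 h then 72 h combined with doxorubicin; 0% = doxorubicin alone and 100% = vehicle without doxorubicin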
[4] = growth suppression of beta-catenin knockout HCT116, pilot screen, human colon tumor cells (AID 823;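 active = cell viability at or below a set limit in both duplicate runs, the limit being the all-compound median minus 4 SD, cut at about 23% in these data, passing the limit was not always enough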;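 also: 0% = wells killed by 20 µM Hyamine and 100% = untreated DMSO cell wells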); details: CellTiter-Glo, 60 h, at 10 µM, hits give low values
[5] = growth suppression of PTEN-deleted HCT116, pilot screen, cell-based, HCT116 clonal line, CellTiter-Glo (AID 824;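 active = viability at or below 27.92% in each of two runs, the all-compound median minus 4 SD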;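 also: 0% = 20 µM Hyamine control and 100% = vehicle cell control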); details: 60 h, at 10 µM, hits give low values
[6] = inhibitors of the yeast RAM network, pilot screen, dse1pr::URA3 reporter, 5-FOA selection (AID 869;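 active = inhibition over a set limit, the all-compound mean plus 3 SD, in both replicate runs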;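 also: 0% = DMSO wells with no growth and 100% = 10 µM 1-NA-PP1 with full growth; RAM network block rescues cells from 5-FOA so hits raise OD615 growth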); details: S. cerevisiae dse1pr::URA3 5-FOA growth, OD615, 2 d; at 10 µM; hits give high values; strain carries analog-sensitive mutant Cbk1 kinase
[7] = RAM signaling pathway blockade in yeast – S. cerevisiae, Pdr1DBD-CYC8 efflux-inhibited sensitized strain, primary screen (AID 1298;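 active = RAM network inhibition above 8.4% in each of two replicates, 3 SD over the compound average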;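 also: 0% = DMSO untreated cells without growth and 100% = 10 µM 1-NA-PP1 full growth; higher means more yeast growth rescued from 5-FOA killing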); details: S. cerevisiae cbk1-as DSE1-URA3 strain, 5-FOA growth OD615, 2 d; at 50 µM; hits give high values

COc1cc(-c2nnc(COc3ccc4cc(Br)ccc4c3)o2)cc(OC)c1OC
inactive: growth inhibition [1] -10.6% | growth inhibition [2] -8.51% | viability increase [3] 0.27% | viability [4] 62.9% | viability [5] 46.7% | inhibition [6] 0.505% | RAM network inhibition [7] 3.67%

Cc1ccccc1N1C(=O)c2cccc3c(N(C)CCO)ccc(c23)C1=O
inactive: growth inhibition [1] 5.99% | growth inhibition [2] -6.49% | viability increase [3] -3.91% | viability [4] 104% | viability [5] 90.4% | inhibition [6] 2.26% | RAM network inhibition [7] 2.12%

O=C(Nc1nc2ccccc2s1)c1ccc(Cl)s1
inactive: growth inhibition [1] -14.7% | growth inhibition [2] -29.6% | viability increase [3] -3.11% | viability [4] 88.3% | viability [5] 77% | inhibition [6] 2.79% | RAM network inhibition [7] 1.32%

O=C1C(C=NCCCN2CCOCC2)=C(O)c2ccccc21
inactive: growth inhibition [1] -1.9% | growth inhibition [2] 10.5% | viability increase [3] -4.78% | viability [4] 98.6% | viability [5] 90.2% | inhibition [6] 0.71% | RAM network inhibition [7] 5.89%

O=C(Nc1ccccc1)N1CCN(Cc2ccc3c(c2)OCO3)CC1
inactive: growth inhibition [1] 5.22% | growth inhibition [2] -15.8% | viability increase [3] -1.15% | viability [4] 101% | viability [5] 96.8% | inhibition [6] 1.25% | RAM network inhibition [7] 2.76%

CC(C)CCNC(=O)CCS(=O)(=O)c1cccc2nonc12
inactive: growth inhibition [1] -8.87% | growth inhibition [2] -22.1% | viability increase [3] -1.75% | viability [4] 105% | viability [5] 103% | inhibition [6] 1.04% | RAM network inhibition [7] 4.52%

Brc1ccc(-c2noc(CCc3ccccc3)n2)o1
inactive: growth inhibition [1] -9.63% | growth inhibition [2] 2.66% | viability increase [3] 1.58% | viability [4] 102% | viability [5] 96.9% | inhibition [6] 3.12% | RAM network inhibition [7] 0.73%

Cc1ccc(C(=O)Nc2ccccc2NC(=O)c2ccc(C)o2)o1
inactive: growth inhibition [1] -1.73% | growth inhibition [2] 8.06% | viability increase [3] -3.39% | viability [4] 93.2% | viability [5] 91.6% | inhibition [6] 1.41% | RAM network inhibition [7] 3.58%

CSCCC(NC(=O)c1c(C)oc2c1CCCC2)C(=O)O (stereo not drawn)
inactive: growth inhibition [1] -2.84% | growth inhibition [2] -12.1% | viability increase [3] -0.78% | viability [4] 98.5% | viability [5] 95.9% | inhibition [6] 1.46% | RAM network inhibition [7] 0.21%

CCOC(=O)Cc1c(C)nc2c(-c3ccccc3)c[nH]n2c1=O
inactive: growth inhibition [1] -9.38% | growth inhibition [2] -14.3% | viability increase [3] -5.95% | viability [4] 76.8% | viability [5] 76.5% | inhibition [6] 1.96% | RAM network inhibition [7] 10.5%

Cc1oc2cc(O)ccc2c(=O)c1Oc1ccccc1Br
inactive: growth inhibition [1] -15.9% | growth inhibition [2] -12.2% | viability increase [3] -3.45% | viability [4] 94% | viability [5] 84.4% | inhibition [6] 1.68% | RAM network inhibition [7] 2.42%

Cc1cc(N2CCN(C3CCCCC3)CC2)n2nc(C)nc2n1
inactive: growth inhibition [1] 5.17% | growth inhibition [2] 4.13% | viability increase [3] -2.07% | viability [4] 93.5% | viability [5] 96.2% | inhibition [6] 2.16% | RAM network inhibition [7] 5.03%

Oc1c(C(c2cccs2)N2CCOCC2)sc2ncnn12 (stereo not drawn)
inactive: growth inhibition [1] 11.1% | growth inhibition [2] -3.88% | viability increase [3] 0.31% | viability [4] 105% | viability [5] 101% | inhibition [6] 0.895% | RAM network inhibition [7] 5.2%

CCn1cc(C(=O)N2CCCC2)c(=O)c2cc(S(=O)(=O)N(C)C)ccc21
inactive: growth inhibition [1] -3.43% | growth inhibition [2] 6.6% | viability increase [3] 0.77% | viability [4] 106% | viability [5] 101% | inhibition [6] 0.825% | RAM network inhibition [7] 3.02%

C=CCOc1ccc(C2c3c(oc4ccccc4c3=O)C(=O)N2c2ccccn2)cc1OCC (stereo not drawn)
inactive: growth inhibition [1] -13.9% | growth inhibition [2] -10.5% | viability increase [3] -5.39% | viability [4] 77.9% | viability [5] 74.6% | inhibition [6] 2.57% | RAM network inhibition [7] 6.03%

Cc1ccc(C2N(c3ccc(F)cc3)C(=O)C3CCCN32)cc1 (stereo not drawn)
inactive: growth inhibition [1] -0.945% | growth inhibition [2] -4.53% | viability increase [3] -1.55% | viability [4] 89.4% | viability [5] 97.3% | inhibition [6] 2.21% | RAM network inhibition [7] 4.87%

NC(=O)C1(N2CCCCC2)CCN(C(=O)c2ccccc2)CC1
inactive: growth inhibition [1] -4.24% | growth inhibition [2] -19.4% | viability increase [3] -1.09% | viability [4] 103% | viability [5] 90.4% | inhibition [6] 0.21% | RAM network inhibition [7] 5.36%

C(=N\c1nccs1)/c1cccnc1
inactive: growth inhibition [1] -7.2% | growth inhibition [2] -11.4% | viability increase [3] -0.86% | viability [4] 108% | viability [5] 100% | inhibition [6] 0.235% | RAM network inhibition [7] 2.23%

Cc1ccc(C2CC(=O)NC(SCc3ccccc3)=C2C#N)o1 (stereo not drawn)
inactive: growth inhibition [1] -12.6% | growth inhibition [2] -9.71% | viability increase [3] -3.75% | viability [4] 85.7% | viability [5] 104% | inhibition [6] -0.825% | RAM network inhibition [7] 0.58%

Cc1nc2nc[nH]c2cc1Br
inactive: growth inhibition [1] 5.74% | growth inhibition [2] 6.22% | viability increase [3] -2.75% | viability [4] 97.8% | viability [5] 100% | inhibition [6] 0.705% | RAM network inhibition [7] -0.41%

O=C(CSc1nnc2ccccn12)N1CCc2ccccc2C1
inactive: growth inhibition [1] -8.87% | growth inhibition [2] 0.78% | viability increase [3] -0.88% | viability [4] 99.7% | viability [5] 93.2% | inhibition [6] 1.54% | RAM network inhibition [7] 2.11%

Cc1ccc(Oc2ccccc2)c(NC=O)c1
inactive: growth inhibition [1] -2.02% | growth inhibition [2] 11.4% | viability increase [3] -3.07% | viability [4] 96.2% | viability [5] 90.4% | inhibition [6] -0.085% | RAM network inhibition [7] 1.17%

CC1=C(C(=O)OC2CCCCC2)C(c2ccco2)C2=C(CC(C)(C)CC2=O)N1 (stereo not drawn)
inactive: growth inhibition [1] -8.2% | growth inhibition [2] -8.91% | viability increase [3] -7.87% | viability [4] 64.8% | viability [5] 62.7% | inhibition [6] 0.115% | RAM network inhibition [7] 2.03%

O=c1c2cnn(-c3ccccc3)c2ncn1Cc1cccc(Cl)c1
inactive: growth inhibition [1] 2.21% | growth inhibition [2] 2.59% | viability increase [3] 3.21% | viability [4] 102% | viability [5] 91.7% | inhibition [6] 3.21% | RAM network inhibition [7] 6.55%
